From ChEMBL document CHEMBL3112454, “Discovery and SAR study of hydroxyacetophenone derivatives as potent, non-steroidal farnesoid X receptor (FXR) antagonists” (Bioorg Med Chem, 2014) come the findings set out here.

Molecules are shown by their SMILES. Some results are limits rather than exact numbers.

For the first assay, the target named is T1, Bile acid receptor (Homo sapiens, UniProt Q96RI1).
T1 sequence (Q96RI1 whole entry): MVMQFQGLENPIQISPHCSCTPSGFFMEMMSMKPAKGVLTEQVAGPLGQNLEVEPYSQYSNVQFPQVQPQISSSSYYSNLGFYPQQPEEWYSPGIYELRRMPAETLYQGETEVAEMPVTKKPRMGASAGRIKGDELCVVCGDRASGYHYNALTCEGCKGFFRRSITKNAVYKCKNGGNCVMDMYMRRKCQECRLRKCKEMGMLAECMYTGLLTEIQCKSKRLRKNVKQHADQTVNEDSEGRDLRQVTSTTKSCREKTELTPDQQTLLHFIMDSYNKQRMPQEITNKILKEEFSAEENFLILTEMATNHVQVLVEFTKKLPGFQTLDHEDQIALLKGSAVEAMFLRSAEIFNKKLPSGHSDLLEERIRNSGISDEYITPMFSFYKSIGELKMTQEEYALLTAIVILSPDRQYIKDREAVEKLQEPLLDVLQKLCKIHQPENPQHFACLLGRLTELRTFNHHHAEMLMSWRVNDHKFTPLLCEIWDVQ
Put plainly: Antagonist activity at GST-tagged FXRalpha LBD (unknown origin) assessed as inhibition of CDCA-induced bio-SRC-1 recruitment after 30 mins by fluorescence based HTRF assay. In a few lines:
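HTRF coactivator-recruitment assay: 10 nM GST-FXRα LBD with 100 nM biotinylated SRC-1 peptide, with CDCA as agonist present. Compounds were tested at a single concentration or a concentration series, incubated 30 min at room temperature, then fluorescence read. Values are mean SD of triplicate measurements.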
In general terms: TR-FRET usually uses a lanthanide donor and a delayed reading to cut background.
Regarding `CCc1cc(CC)c(OCCCCCC(C)(C)c2nn[nH]n2)cc1O`, the IC50 (usually the midpoint of a concentration-inhibition curve) is 3.1 µM.

`CCc1cc(C(C)=O)c(O)cc1OCCCCCC(C)(C)c1nn[nH]n1` [LY-255283]: the IC50 was 35.2 µM. Same read-out and setting: with `CCc1cc(C(=O)C(C)C)c(O)cc1OCCCCCC(C)(C)c1nnn[nH]1` the figure was 8.6 µM. Same read-out and setting: with `CCc1cc(C(C)=O)c(O)cc1OCCCCCC(C)(C)C(=O)O` the figure was > 100 µM; with `CCc1cc(C(C)=O)c(OC(C)c2ccccc2)cc1OCCCCCC(C)(C)c1nnn[nH]1` (configuration not stated), 1.7 µM. In the case of `CC(=O)c1cc(CC(C)C)c(OCCCCCC(C)(C)c2nnn[nH]2)cc1O`, the IC50 turned out to be 5.8 µM. Same read-out and setting: with `CCc1cc(C(C)=O)c(OC)cc1OCCCCCC(C)(C)c1nnn[nH]1` the figure was 5.5 µM; with `CCCc1cc(C(C)=O)c(O)cc1OCCCCCC(C)(C)c1nnn[nH]1`, 25.2 µM.

As for `CCc1cc(C(C)=O)c(OCc2ccccc2)cc1OCCCCCC(C)(C)c1nnn[nH]1`, the IC50 was determined as 1.1 µM. In the case of `CCC(=O)c1cc(CC)c(OCCCCCC(C)(C)c2nnn[nH]2)cc1O`, the IC50 is 8.5 µM. The same measure, in the same setting: with `CCCCc1cc(C(C)=O)c(O)cc1OCCCCCC(C)(C)c1nnn[nH]1` the figure was 1.5 µM; with `CCCCCCc1cc(C(C)=O)c(O)cc1OCCCCCC(C)(C)c1nnn[nH]1`, 3.2 µM. The same measure, in the same setting: with `CCc1cc(C(=O)c2ccccc2)c(O)cc1OCCCCCC(C)(C)c1nnn[nH]1` the figure was 3.1 µM.

As for `CCCCC(=O)c1cc(CC)c(OCCCCCC(C)(C)c2nnn[nH]2)cc1O`, the concentration for half-maximal inhibition (IC50) came to 5.4 µM. Same read-out and setting: with `CCc1cc(C(C)=O)c(OCC2CCCCC2)cc1OCCCCCC(C)(C)c1nnn[nH]1` the figure was 2.9 µM; with `CCCCc1cc(C(C)=O)c(OCc2ccccc2)cc1OCCCCCC(C)(C)c1nnn[nH]1`, 7.8 µM; with `CCc1cc(C(C)=O)c(OCc2cccc(C)c2)cc1OCCCCCC(C)(C)c1nnn[nH]1`, 1.2 µM.

As for `CCCCc1cc(CC)c(O)cc1OCCCCCC(C)(C)c1nnn[nH]1`, the IC50 is 8.7 µM. Same read-out and setting: with `CCCCCCC(=O)c1cc(CC)c(OCCCCCC(C)(C)c2nnn[nH]2)cc1O` the figure was 8.4 µM. Regarding `CCc1cc(C(C)=O)c(OC2CCCC2)cc1OCCCCCC(C)(C)c1nnn[nH]1`, the IC50 was 3.3 µM.

For the molecule `CCc1cc(CC)c(OCc2ccccc2)cc1OCCCCCC(C)(C)c1nnn[nH]1`, the IC50 worked out at 3.5 µM.

The target in the next assay is T2, Bile acid receptor (Homo sapiens) (UniProt Q96RI1).
T2 sequence (whole entry): T1 sequence (Q96RI1 whole entry)
Put plainly: Ratio of guggulsterone IC50 to compound IC50 for GST-tagged FXRalpha LBD (unknown origin) assessed as inhibition of CDCA-induced bio-SRC-1 recruitment after 30 mins by fluorescence based HTRF assay.
As for `CCc1cc(C(C)=O)c(OCc2ccccc2)cc1OCCCCCC(C)(C)c1nnn[nH]1`, the Ratio IC50 was found to be 100.
